Measurements published in the M2OR odorant receptor database.

Assays:
Settings in all cases: stereoisomer not certain
[1] = target: T1, OR10G2 (Homo sapiens) (UniProt Q8NGC3)
T1 sequence (whole entry): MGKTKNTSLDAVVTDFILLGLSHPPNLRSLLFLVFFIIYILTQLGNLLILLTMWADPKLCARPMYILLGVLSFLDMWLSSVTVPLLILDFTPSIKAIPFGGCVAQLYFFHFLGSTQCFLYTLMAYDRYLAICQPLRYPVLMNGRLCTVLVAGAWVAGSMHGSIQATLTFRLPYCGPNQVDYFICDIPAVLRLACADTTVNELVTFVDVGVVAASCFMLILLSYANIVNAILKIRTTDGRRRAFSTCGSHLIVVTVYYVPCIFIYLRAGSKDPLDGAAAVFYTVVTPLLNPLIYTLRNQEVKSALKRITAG
Procedure, shortened: (§1)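 Each receptor–molecule pair is labelled responsive or non-responsive (inactive) according to whether the original authors judged the measured signal statistically different from baseline. The data were taken from the main text and supplementary material of published papers and checked for typos and inconsistencies. Assay methods differed by source, with transient luciferase assays in mammalian cell lines being common.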

[2] = target: T2, OR10G3 (Homo sapiens) (UniProt Q8NGC4)
T2 sequence (whole entry): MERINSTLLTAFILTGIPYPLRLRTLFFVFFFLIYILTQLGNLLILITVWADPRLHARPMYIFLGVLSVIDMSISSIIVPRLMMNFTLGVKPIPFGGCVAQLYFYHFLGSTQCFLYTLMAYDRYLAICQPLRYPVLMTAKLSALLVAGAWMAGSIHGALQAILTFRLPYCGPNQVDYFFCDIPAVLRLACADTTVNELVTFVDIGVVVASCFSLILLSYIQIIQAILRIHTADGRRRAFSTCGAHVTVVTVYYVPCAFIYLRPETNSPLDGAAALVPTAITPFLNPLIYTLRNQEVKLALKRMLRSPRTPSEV
Procedure, shortened: as §1

[3] = target: T3, OR10G4 (Homo sapiens) (UniProt Q8NGN3)
T3 sequence (whole entry): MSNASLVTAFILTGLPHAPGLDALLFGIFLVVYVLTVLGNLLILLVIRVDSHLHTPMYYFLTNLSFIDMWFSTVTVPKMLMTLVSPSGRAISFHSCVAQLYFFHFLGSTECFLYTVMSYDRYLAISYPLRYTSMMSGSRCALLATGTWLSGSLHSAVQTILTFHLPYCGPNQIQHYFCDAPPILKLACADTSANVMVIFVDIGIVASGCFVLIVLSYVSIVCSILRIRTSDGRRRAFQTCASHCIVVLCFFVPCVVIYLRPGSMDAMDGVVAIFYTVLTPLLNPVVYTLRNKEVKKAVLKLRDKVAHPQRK
Procedure, shortened: as §1

[4] = target: T4, OR10G6 (Homo sapiens) (UniProt Q8NH81)
T4 sequence (whole entry): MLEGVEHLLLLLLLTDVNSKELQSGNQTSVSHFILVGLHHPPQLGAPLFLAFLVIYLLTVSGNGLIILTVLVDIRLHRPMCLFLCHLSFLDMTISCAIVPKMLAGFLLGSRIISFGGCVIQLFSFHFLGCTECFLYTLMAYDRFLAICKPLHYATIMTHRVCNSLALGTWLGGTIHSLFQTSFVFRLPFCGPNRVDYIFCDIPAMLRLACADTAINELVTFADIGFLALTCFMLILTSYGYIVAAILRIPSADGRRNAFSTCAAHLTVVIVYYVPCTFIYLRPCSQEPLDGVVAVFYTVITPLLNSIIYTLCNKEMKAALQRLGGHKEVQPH
Procedure, shortened: as §1

[5] = target: T5, OR10G7 (Homo sapiens) (UniProt Q8NGN6)
T5 sequence (whole entry): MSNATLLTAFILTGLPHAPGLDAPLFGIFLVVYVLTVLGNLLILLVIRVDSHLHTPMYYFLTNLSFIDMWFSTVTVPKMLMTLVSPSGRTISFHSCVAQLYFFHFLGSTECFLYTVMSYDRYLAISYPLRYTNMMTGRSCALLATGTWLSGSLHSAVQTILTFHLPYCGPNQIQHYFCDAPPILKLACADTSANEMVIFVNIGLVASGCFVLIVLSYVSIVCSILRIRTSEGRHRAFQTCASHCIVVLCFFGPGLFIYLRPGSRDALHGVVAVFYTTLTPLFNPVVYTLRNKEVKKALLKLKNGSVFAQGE
Procedure, shortened: as §1

[6] = target: T6, OR10G8 (Homo sapiens) (UniProt Q8NGN5)
T6 sequence (whole entry): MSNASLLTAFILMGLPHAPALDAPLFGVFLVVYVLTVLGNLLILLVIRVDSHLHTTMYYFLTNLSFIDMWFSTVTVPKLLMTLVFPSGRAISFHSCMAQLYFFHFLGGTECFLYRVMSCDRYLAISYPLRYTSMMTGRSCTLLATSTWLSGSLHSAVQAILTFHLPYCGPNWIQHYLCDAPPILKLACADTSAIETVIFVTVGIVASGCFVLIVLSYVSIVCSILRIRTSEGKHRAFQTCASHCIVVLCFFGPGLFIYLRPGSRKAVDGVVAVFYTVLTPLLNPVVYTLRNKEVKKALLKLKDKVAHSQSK
Procedure, shortened: as §1

[7] = target: T7, OR10G9 (Homo sapiens) (UniProt Q8NGN4)
T7 sequence (whole entry): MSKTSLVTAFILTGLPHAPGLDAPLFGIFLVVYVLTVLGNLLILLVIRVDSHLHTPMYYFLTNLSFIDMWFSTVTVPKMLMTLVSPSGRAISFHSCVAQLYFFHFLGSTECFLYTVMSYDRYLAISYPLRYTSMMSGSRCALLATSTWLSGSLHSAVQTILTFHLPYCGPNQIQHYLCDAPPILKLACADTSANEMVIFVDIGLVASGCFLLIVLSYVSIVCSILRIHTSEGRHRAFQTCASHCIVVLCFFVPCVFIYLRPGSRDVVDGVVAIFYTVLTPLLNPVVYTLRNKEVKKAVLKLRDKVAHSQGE
Procedure, shortened: as §1

[8] = target: T8, OR10H1 (Homo sapiens) (UniProt Q9Y4A9)
T8 sequence (whole entry): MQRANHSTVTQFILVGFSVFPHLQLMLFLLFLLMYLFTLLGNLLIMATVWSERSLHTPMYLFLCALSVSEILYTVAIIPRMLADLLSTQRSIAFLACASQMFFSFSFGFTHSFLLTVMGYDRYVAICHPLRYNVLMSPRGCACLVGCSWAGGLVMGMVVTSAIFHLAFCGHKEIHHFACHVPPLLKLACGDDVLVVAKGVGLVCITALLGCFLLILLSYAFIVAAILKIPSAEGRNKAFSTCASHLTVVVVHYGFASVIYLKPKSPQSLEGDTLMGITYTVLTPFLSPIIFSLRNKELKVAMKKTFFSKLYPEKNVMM
Procedure, shortened: as §1

[9] = target: T9, OR10H2 (Homo sapiens) (UniProt O60403)
T9 sequence (whole entry): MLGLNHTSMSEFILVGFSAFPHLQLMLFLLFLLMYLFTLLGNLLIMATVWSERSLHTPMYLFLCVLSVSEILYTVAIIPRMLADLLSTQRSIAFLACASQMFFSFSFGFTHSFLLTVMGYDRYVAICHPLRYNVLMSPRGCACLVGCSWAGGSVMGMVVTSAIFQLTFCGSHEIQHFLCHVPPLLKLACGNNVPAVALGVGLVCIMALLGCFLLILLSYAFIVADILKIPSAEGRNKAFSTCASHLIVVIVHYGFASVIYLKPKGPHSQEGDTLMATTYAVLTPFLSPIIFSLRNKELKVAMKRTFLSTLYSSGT
Procedure, shortened: as §1

[10] = target: T10, OR10H3 (Homo sapiens) (UniProt O60404)
T10 sequence (whole entry): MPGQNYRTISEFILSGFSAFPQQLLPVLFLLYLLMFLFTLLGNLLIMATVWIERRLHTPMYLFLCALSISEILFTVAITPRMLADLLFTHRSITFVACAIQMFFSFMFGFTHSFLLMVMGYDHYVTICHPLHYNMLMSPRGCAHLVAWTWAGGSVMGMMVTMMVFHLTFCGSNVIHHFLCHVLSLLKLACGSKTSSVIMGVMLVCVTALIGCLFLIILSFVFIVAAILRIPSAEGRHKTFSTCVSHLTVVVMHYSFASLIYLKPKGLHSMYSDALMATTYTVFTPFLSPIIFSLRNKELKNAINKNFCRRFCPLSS
Procedure, shortened: as §1

[11] = target: T11, OR10H4 (Homo sapiens) (UniProt Q8NGA5)
T11 sequence (whole entry): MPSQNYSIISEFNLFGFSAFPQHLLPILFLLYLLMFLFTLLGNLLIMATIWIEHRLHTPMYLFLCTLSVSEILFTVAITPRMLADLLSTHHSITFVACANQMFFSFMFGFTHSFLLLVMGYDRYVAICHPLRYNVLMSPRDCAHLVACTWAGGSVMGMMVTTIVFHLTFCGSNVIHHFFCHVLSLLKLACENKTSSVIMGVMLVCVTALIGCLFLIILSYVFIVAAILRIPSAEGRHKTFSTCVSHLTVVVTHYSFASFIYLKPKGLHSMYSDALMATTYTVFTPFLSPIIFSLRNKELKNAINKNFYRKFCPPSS
Procedure, shortened: as §1

[12] = target: T12, OR10H5 (Homo sapiens) (UniProt Q8NGA6)
T12 sequence (whole entry): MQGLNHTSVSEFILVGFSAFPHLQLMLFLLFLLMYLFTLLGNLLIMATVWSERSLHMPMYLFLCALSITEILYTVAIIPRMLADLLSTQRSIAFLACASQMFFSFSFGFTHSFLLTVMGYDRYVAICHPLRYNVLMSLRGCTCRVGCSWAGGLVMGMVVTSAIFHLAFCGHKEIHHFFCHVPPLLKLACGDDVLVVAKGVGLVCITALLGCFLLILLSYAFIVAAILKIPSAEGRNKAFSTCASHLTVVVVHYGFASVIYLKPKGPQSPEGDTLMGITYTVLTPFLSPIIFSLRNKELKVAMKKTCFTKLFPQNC
Procedure, shortened: as §1

[13] = target: T13, OR10J1 (Homo sapiens) (UniProt P30954)
T13 sequence (whole entry): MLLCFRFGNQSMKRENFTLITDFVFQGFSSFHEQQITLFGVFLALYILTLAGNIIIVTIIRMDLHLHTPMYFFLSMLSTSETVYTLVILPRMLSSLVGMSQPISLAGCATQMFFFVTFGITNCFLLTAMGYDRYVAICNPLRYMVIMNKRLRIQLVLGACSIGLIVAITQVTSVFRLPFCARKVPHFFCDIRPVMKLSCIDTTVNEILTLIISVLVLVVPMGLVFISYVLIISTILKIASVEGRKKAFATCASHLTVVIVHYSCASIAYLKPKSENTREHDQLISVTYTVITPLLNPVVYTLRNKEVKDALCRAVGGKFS
Procedure, shortened: as §1

[14] = target: T14, OR10J3 (Homo sapiens) (UniProt Q5JRS4)
T14 sequence (whole entry): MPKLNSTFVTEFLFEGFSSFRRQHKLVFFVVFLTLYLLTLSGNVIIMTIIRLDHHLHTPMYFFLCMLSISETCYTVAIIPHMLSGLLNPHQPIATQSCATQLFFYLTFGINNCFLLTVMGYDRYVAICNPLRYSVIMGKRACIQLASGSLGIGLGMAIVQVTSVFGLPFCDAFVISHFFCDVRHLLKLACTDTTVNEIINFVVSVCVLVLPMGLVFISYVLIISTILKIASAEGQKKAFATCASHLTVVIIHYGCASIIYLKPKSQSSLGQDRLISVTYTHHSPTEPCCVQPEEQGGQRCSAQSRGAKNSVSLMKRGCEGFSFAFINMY
Procedure, shortened: as §1

[15] = target: T15, OR10J5 (Homo sapiens) (UniProt Q8NHC4)
T15 sequence (whole entry): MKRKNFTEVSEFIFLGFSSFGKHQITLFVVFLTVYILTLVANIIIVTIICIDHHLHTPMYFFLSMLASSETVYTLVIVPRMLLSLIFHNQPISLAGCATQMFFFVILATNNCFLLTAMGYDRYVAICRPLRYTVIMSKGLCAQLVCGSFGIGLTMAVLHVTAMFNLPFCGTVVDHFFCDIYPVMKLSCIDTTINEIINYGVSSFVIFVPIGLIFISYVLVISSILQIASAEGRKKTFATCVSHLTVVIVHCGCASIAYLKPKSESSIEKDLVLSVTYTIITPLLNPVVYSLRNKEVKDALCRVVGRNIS
Procedure, shortened: as §1

[16] = target: T16, OR10K1 (Homo sapiens) (UniProt Q8NGX5)
T16 sequence (whole entry): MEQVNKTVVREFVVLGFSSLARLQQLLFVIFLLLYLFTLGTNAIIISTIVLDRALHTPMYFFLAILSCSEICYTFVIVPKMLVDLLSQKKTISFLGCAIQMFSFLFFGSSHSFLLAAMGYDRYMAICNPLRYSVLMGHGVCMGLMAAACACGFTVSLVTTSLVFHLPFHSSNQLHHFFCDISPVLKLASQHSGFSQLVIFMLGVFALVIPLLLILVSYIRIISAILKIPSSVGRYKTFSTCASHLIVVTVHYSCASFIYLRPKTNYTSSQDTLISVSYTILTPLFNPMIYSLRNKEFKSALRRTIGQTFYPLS
Procedure, shortened: as §1

[17] = target: T17, OR10P1 (Homo sapiens) (UniProt Q8NGE3)
T17 sequence (whole entry): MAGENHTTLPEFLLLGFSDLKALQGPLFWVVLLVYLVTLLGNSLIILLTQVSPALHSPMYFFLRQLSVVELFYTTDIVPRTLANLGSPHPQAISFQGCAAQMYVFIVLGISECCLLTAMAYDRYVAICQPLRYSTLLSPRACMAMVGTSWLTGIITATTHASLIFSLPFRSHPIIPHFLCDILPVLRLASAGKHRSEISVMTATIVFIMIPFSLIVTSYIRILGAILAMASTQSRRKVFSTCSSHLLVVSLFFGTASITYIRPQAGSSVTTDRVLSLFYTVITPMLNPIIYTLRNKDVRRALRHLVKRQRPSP
Procedure, shortened: as §1

[18] = target: T18, OR10Q1 (Homo sapiens) (UniProt Q8NGQ4)
T18 sequence (whole entry): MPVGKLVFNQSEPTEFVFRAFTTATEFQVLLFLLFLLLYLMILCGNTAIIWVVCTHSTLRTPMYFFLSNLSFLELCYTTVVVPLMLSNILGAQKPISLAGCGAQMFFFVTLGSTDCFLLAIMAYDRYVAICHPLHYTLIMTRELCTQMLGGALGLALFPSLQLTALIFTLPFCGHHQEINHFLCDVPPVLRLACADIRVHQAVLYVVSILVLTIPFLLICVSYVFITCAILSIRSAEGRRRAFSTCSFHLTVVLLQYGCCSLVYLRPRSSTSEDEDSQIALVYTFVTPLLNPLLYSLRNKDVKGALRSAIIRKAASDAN
Procedure, shortened: as §1

Measured: odorant receptor agonist call;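 also: active if original authors judged signal statistically different from baseline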

CCC1OC(C)=C(O)C1=O (centres undefined)
inactive: [1] | [2] | [3] | [4] | [5] | [6] | [7] | [8] | [9] | [10] | [11] | [12] | [13] | [14] | [15] | [16] | [17] | [18]

CCCCCCCCCO
inactive: [15]
